pIC50: −log10 of the molar value. Active and inactive are the calls of the source. No cut-off for these calls is given here.
Assays:
[1] = organism: Rattus norvegicus; test: Effective peroral dose for inhibition of conditioned avoidance response in rats; type: functional; settings: po
[2] = organism: Rattus norvegicus; test: Inhibition of apomorphine-induced stereotypy in rats via peroral route; type: functional; settings: Rattus norvegicus, po; read-out: ED50
[3] = target: D(2) dopamine receptor (Rattus norvegicus, UniProt P61169); test: In vitro inhibitory against radioligand [3H]spiperone binding to rat striatal Dopamine receptor D2
Outline: (§1)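 Competition binding against tritiated radioligand. Test drug was run at five concentrations in a single experiment, and IC50 (nM) was derived from displacement.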

[4] = target: T1, Adrenergic receptor alpha-1 (Rattus norvegicus, UniProt P15823+P23944+P43140); test: Inhibition of [3H]WB-4101 binding to rat cortical Alpha-1 adrenergic receptor in vitro; type: protein assay; outline: as §1
T1 sequence (P15823 whole entry): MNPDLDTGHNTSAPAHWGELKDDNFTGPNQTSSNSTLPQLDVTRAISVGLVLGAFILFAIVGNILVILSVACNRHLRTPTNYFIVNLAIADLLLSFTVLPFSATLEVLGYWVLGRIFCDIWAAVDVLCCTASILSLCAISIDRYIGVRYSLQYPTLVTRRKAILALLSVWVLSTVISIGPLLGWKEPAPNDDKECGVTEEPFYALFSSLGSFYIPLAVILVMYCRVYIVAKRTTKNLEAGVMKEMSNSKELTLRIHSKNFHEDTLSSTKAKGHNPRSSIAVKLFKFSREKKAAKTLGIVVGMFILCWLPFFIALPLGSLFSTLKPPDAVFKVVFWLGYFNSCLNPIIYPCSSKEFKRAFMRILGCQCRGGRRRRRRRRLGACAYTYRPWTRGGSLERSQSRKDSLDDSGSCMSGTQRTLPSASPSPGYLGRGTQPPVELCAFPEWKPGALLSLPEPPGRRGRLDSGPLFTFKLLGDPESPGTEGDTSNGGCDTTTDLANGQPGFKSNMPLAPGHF
T1 sequence (P23944 whole entry): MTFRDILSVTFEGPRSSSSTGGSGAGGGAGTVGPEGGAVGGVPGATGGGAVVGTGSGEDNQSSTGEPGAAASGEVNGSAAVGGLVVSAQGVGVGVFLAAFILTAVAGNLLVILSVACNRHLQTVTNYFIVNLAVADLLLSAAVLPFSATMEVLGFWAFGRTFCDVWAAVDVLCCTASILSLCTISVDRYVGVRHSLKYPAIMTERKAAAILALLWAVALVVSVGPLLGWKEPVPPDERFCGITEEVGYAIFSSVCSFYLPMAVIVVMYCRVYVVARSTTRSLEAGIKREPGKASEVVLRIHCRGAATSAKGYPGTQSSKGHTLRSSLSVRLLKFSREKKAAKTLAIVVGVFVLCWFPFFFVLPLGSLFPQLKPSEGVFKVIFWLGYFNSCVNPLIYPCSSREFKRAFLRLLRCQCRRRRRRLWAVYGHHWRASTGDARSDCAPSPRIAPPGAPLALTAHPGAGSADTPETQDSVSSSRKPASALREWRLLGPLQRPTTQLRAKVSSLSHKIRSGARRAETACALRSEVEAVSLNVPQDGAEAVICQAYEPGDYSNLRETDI
T1 sequence (P43140 whole entry): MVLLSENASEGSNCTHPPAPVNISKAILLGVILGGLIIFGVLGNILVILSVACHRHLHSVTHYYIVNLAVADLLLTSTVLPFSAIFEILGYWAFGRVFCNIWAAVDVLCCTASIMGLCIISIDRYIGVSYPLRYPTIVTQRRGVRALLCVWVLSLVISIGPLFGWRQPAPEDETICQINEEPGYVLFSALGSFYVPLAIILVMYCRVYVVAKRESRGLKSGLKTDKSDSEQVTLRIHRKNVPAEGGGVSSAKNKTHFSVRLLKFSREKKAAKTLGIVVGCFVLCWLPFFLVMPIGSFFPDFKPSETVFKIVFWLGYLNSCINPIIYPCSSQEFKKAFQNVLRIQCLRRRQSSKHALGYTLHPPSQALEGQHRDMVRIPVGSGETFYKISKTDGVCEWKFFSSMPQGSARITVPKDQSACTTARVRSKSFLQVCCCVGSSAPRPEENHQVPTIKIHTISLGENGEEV

[5] = target: T2, Sigma non-opioid intracellular receptor 1 (Rattus norvegicus, UniProt Q9R0C9); test: Displacement of (+)-[3H]-3-PPP from rat cortical sigma site; outline: as §1
[6] = target: T1, Adrenergic receptor alpha-1; test: In vitro inhibitory concentration against radioligand [3H]WB-4101 binding to rat cortical alpha-1 adrenergic receptor; type: protein assay
[7] = target: T2, Sigma non-opioid intracellular receptor 1; test: Compound was tested in vitro for its ability to displace radioligand (+)-[3H]-3-PPP from rat cortical sigma receptor
[8] = tested on: Rattus norvegicus; test: Effective in vivo peroral dose against induction of catalepsy in rats; type: functional; settings: Rattus norvegicus, po; read-out: ED50
[9] = organism: Rattus norvegicus; test: Effective dose for motor incoordination in rats was determined by rotarod method; type: functional
[10] = tested on: Rattus norvegicus; test: Effective dose for reversal of trifluoperazine-induced catalepsy in rats; I=Inactive (ED50 mg/Kg); type: functional, organism-based
[11] = organism: Mus musculus; test: Effective dose for inhibition of physostigmine induced lethality in mouse; type: functional
[12] = organism: Mus musculus; test: Effective dose for inhibition of norepinephrine induced lethality in mouse; type: functional
[13] = organism: Rattus norvegicus; test: Effective dose for ethanol potentiation in rats; type: functional
[14] = organism: Rattus norvegicus; test: Effective dose for inhibition of spontaneous motor activity in rats; type: functional

T2 sequence (Q9R0C9 whole entry): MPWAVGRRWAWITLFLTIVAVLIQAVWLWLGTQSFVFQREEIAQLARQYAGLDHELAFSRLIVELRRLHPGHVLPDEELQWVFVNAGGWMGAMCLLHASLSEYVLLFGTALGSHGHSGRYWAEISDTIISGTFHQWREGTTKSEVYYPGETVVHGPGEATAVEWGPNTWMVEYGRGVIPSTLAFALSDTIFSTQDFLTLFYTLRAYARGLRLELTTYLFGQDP
Chain of D(2) dopamine receptor (P61169 whole entry): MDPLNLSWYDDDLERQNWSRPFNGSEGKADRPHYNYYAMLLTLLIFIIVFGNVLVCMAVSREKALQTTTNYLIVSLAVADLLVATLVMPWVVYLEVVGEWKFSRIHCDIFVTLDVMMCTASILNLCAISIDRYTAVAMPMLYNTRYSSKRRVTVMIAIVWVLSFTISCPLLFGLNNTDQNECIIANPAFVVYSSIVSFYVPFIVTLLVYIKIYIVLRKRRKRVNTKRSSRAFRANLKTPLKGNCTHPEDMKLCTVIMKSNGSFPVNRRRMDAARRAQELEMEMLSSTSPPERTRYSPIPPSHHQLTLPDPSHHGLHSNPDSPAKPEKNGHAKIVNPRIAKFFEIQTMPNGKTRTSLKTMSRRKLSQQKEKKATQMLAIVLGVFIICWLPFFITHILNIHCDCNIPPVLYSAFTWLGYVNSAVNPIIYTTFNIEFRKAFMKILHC

| SMILES | ED50 [1] [mg/kg] | ED50 [2] [mg/kg] | pIC50 [3] | IC50 [4] [nM] | pIC50 [5] | IC50 [6] [nM] | pIC50 [7] | ED50 [8] [mg/kg] | ED50 [9] [mg/kg] | Activity [10] | ED50 [11] [mg/kg] | ED50 [12] [mg/kg] | ED50 [13] [mg/kg] | ED50 [14] [mg/kg] |
| --- | --- | --- | --- | --- | --- | --- | --- | --- | --- | --- | --- | --- | --- | --- |
| CSc1nc(N2CCN(CCCC(=O)c3ccc(F)cc3)CC2)ncc1F | > 100 | > 100 | 6.40 | 95 | 6.92 |  |  |  |  |  |  |  |  |  |
| CSc1nc(N2CCN(CCCC(O)c3ccc(F)cc3)CC2)ncc1F (stereo unspecified) | > 100 | > 100 | < 6.00 | 305 | 7.59 |  |  |  |  |  |  |  |  |  |
| O=C(CCCN1CCN(c2ncc(Br)cn2)CC1)c1ccc(F)cc1 | > 100 |  | 5.66 | 72 | 7.07 |  |  |  |  |  |  |  |  |  |
| O=C(CCN1CCN(c2ncc(F)cn2)CC1)c1ccc(F)cc1 | > 100 | > 100 |  |  |  | 523 | 7.16 |  |  |  |  |  |  |  |
| OC(CCCN1CCN(c2ncc(Cl)cn2)CC1)c1ccc(F)cc1 (stereo unspecified) | 87.1 | > 100 | 5.25 | 1420 | 7.66 |  |  | 148 |  |  |  |  |  |  |
| OC(CCN1CCN(c2ncc(F)cn2)CC1)c1ccc(F)cc1 (stereo unspecified) | > 100 | > 100 | < 6.00 | 814 | 6.80 |  |  |  |  |  |  |  |  |  |
| N#CC(CCCN1CCN(c2ncc(F)cn2)CC1)c1ccc(F)cc1 (stereo unspecified) | 19.8 | > 100 | 5.73 | 266 | 6.72 |  |  | > 100 |  |  |  |  |  |  |
| COc1nc(N2CCN(CCCC(O)c3ccc(F)cc3)CC2)ncc1F (stereo unspecified) | 40.8 | 54 | 5.40 | 180 | 7.62 |  |  | 79.2 |  |  |  |  |  |  |
| CN1CCN(C2=Nc3cc(Cl)ccc3Nc3ccccc32)CC1 [CLOZAPINE] |  |  |  |  |  |  | < 6.00 | > 200 | 7.9 | inactive | 5.4 | 3.5 |  |  |
| OC(CCCN1CCN(c2ncccn2)CC1)(c1ccc(F)cc1)c1ccc(F)cc1 | 52.9 | > 50 | 6.70 | 400 | < 6.00 |  |  |  |  |  |  |  |  |  |
| O=C(CCCN1CCN(c2ncc(Cl)cn2)CC1)c1ccc(F)cc1 | > 100 |  | 6.09 | 51 |  |  |  |  |  |  |  |  |  |  |
| CCC(O)(CCCN1CCN(c2ncc(F)cn2)CC1)c1ccc(F)cc1 (stereo unspecified) | 48.5 | > 50 | 5.43 | > 1000 | 6.43 |  |  | > 100 |  |  |  |  |  |  |
| OC(CCCN1CCN(c2ncc(F)cn2)CC1)(c1ccc(F)cc1)c1ccc(F)cc1 | > 100 |  |  | 1140 |  |  |  |  |  |  |  |  |  |  |
| Fc1ccc(/C=C(\CCN2CCN(c3ncccn3)CC2)c2ccc(F)cc2)cc1 | > 100 |  | 5.77 | 375 | < 6.00 |  |  |  |  |  |  |  |  |  |
| O=C(CCCN1CCC(O)(c2ccc(Cl)cc2)CC1)c1ccc(F)cc1 [HALOPERIDOL] | 2.8 | 0.5 |  |  |  |  |  | 0.58 | 5.2 | inactive | > 80 | 26 | 0.28 | 0.73 |

— ChEMBL document CHEMBL1126099, “Synthesis and biological characterization of alpha-(4-fluorophenyl)-4-(5-fluoro-2-pyrimidinyl)-1-piperazinebutanol and analogues as potential atypical antipsychotic agents” (J Med Chem, 1992)
